Measured values published in ChEMBL document CHEMBL1125014, “Synthesis and structure-activity relationships of new 9-N-alkyl derivatives of 9(S)-erythromycylamine” (1990).

What was measured:
Mus musculus [1] = assay: Plasma concentration in mice was determined by oral administration, 20 mg/kg at 20 min; assay type: functional, organism-based; parameters: dose 20 mg/kg
Outline: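 Mice given 20 mg/kg orally or subcutaneously; peripheral plasma sampled at 5, 20 and 40 min and at 1, 2 and 4 h after dosing. Microbiological assay used Micrococcus luteus seeded in Antibiotic Medium 1, with zone sizes converted by the compound's own standard curve. Each value is the average of five mice per time point.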

Rattus norvegicus [2] = species on record: Rattus norvegicus
Rattus norvegicus [3] = species on record: Rattus norvegicus; assay: Fluid concentration in serum tissue was determined in rats at 4 h; assay type: functional
Outline: (§1)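 Rats dosed by gavage at 20 mg/kg; lung, liver, kidney, urine and serum sampled at 0.5, 1, 2, 4 and 6 h after dosing. Antibiotic measured by microbiological assay with Micrococcus luteus seeded in Antibiotic Medium 1. Zone sizes were read against the standard curve for the same compound. Each value is the average of three rats per time point.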

Mus musculus [4] = assay: ED50 value was measured by po administration against streptococcus pneumoniae infection in mice (in vivo, in experiment 2); assay type: functional
Outline: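 Infected mice were dosed orally or subcutaneously at 1 and 5 h postinfection, 0.25 mL of antibiotic solution in 10% aqueous ethanol per dose. Tartaric acid was added where needed for solubility. Several dose concentrations were tested to give the ED50.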

Rattus norvegicus [5] = species on record: Rattus norvegicus; remark: listed apart in the source
Rattus norvegicus [6] = species on record: Rattus norvegicus; assay: Fluid concentration in serum was determined in rats at 4 hr; assay type: functional; outline: as §1
Mus musculus [7] = species on record: Mus musculus
Rattus norvegicus [8] = species on record: Rattus norvegicus; assay: Fluid concentration in serum was determined in rats at 0.5 hr; assay type: functional; outline: as §1
Rattus norvegicus [9] = species on record: Rattus norvegicus; assay: Fluid concentration in liver tissue was determined in rats at 4 hr; assay type: functional; outline: as §1
Rattus norvegicus [10] = species on record: Rattus norvegicus; assay: Fluid concentration in kidney tissue was determined in rats at 6 hr; assay type: functional
Outline: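 Rats were gavaged at 20 mg/kg and tissues sampled 0.5–6 h after dosing. Drug was assayed microbiologically with Micrococcus luteus seeded in Antibiotic Media 1. Zone sizes were read against each compound's own standard curve. Values are the mean of three rats per time point, in μg/g.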

Row | Structure (SMILES) | Plasma concentration (Mus musculus [1]) [µg/mL] | Plasma concentration (Rattus norvegicus [2]) [µg/mL] | Activity (Rattus norvegicus [3]) [µg/mL] | ED50 (Mus musculus [4]) [mg/kg] | Plasma concentration (Rattus norvegicus [5]) [µg/mL] | Activity (Rattus norvegicus [6]) [µg/mL] | Plasma concentration (Mus musculus [7]) [µg/mL] | Activity (Rattus norvegicus [8]) [µg/mL] | Activity (Rattus norvegicus [9]) [µg/mL] | Activity (Rattus norvegicus [10]) [µg/mL]
1 | CCCN[C@@H]1[C@H](C)[C@@H](O)[C@](C)(O)[C@@H](CC)OC(=O)[C@H](C)[C@@H](OC2CC(C)(OC)C(O)C(C)O2)[C@H](C)[C@@H](OC2OC(C)CC(N(C)C)C2O)[C@](C)(O)C[C@H]1C (stereo not given in full) | 0.01 | 0.01 | 0.12 | 13 |  |  |  |  |  | 
2 | CC[C@H]1OC(=O)[C@H](C)[C@@H](O[C@H]2C[C@@](C)(OC)[C@@H](O)[C@H](C)O2)[C@H](C)[C@@H](O[C@@H]2O[C@H](C)C[C@H](N(C)C)[C@H]2O)[C@](C)(O)C[C@@H](C)C(=O)[C@H](C)[C@@H](O)[C@]1(C)O [ERYTHROMYCIN] |  |  |  |  | 4.2 | 0 | 0 | 0.01 | 0 | 0
